Sampled rows, rich in hits. Any-hit rate of the full collection: about 5.5%.
Yeast lifespan up = compounds extending yeast replicative lifespan, primary screen, S. cerevisiae, OD615 | 130,000 tested, 0.68% active | S. cerevisiae growth with nicotinamide; deaD strain in restrictive glucose medium | inhibition of the nicotinamide effect, % at 10 µM;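 active = inhibition above a set limit, placed 3 SD over the median of all compounds, cut at about 26% in these data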
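System: DeaD-strain S. cerevisiae / Buffer or medium: CSMM-D, restrictive glucose (dextrose) synthetic minimal medium / Probe or stimulus: nicotinamide, 1.5 mM, co-present with compound / Compound: one concentration, 10 µM, DMSO 0.25% / Incubation: 48 h compound exposure at 30 °C, humidified / Technique: optical density (absorbance) at 615 nm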
RAM inhibit = inhibitors of the yeast RAM network, primary screen, dse1pr::URA3 reporter, 5-FOA selection. S. cerevisiae dse1pr::URA3 reporter, 5-FOA growth OD615, 2 d; analog-sensitive cbk1-as2 kinase mutant strain. inhibition, % at 50 µM. 190,000 tested, 1.8% active. AID 868, 2007;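 active = inhibition above a set limit, 3 SD over mean compound inhibition, cut at about 8.4% in these data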;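 also: inhibition rescues growth on 5-FOA so higher OD means more RAM inhibition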
BB579 growth dn = growth inhibitors of yeast BB579 in restrictive medium, primary screen, yeast lifespan-shortening project, S. cerevisiae; OD615, 48 h; inhibition, % at 10 µM; 140,000 tested, 0.51% active; AID 804, 2007;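 active = inhibition above a set limit, 3 SD over the mean compound inhibition, cut at about 44% in these data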
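test system = yeast BB579 (DeaD) | buffer or medium = restrictive CSMM-D medium | doses = single compound dose of 10 µM, 0.25% DMSO final | times = 4 h preincubation and 48 h exposure at 30 °C | technique = culture absorbance at 615 nm | benchmarks = amphotericin B 10 µg/mL, positive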
KCC2 mod = KCC2 cotransporter modulators, thallium flux, primary screen, cell-based, HEK293 KCC2, FluoZin-2 fluorescence, MLSMR; B-score of Tl+ flux slope (higher = more flux/activation; lower = inhibition) at 10 µM; KCC2 cells, thallium flux FluoZin-2 fluorescence; 190,000 tested, 2.2% active; AID 1456, 2008;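 active = thallium flux slope and its plate-corrected score both differing from the plate sample mean at a set confidence after two filtering rounds, in either direction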;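 also: slope of fluorescence scaled to starting intensity during 10 to 20 s after thallium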
Target sequence (Q9H2X9 whole entry, looked up): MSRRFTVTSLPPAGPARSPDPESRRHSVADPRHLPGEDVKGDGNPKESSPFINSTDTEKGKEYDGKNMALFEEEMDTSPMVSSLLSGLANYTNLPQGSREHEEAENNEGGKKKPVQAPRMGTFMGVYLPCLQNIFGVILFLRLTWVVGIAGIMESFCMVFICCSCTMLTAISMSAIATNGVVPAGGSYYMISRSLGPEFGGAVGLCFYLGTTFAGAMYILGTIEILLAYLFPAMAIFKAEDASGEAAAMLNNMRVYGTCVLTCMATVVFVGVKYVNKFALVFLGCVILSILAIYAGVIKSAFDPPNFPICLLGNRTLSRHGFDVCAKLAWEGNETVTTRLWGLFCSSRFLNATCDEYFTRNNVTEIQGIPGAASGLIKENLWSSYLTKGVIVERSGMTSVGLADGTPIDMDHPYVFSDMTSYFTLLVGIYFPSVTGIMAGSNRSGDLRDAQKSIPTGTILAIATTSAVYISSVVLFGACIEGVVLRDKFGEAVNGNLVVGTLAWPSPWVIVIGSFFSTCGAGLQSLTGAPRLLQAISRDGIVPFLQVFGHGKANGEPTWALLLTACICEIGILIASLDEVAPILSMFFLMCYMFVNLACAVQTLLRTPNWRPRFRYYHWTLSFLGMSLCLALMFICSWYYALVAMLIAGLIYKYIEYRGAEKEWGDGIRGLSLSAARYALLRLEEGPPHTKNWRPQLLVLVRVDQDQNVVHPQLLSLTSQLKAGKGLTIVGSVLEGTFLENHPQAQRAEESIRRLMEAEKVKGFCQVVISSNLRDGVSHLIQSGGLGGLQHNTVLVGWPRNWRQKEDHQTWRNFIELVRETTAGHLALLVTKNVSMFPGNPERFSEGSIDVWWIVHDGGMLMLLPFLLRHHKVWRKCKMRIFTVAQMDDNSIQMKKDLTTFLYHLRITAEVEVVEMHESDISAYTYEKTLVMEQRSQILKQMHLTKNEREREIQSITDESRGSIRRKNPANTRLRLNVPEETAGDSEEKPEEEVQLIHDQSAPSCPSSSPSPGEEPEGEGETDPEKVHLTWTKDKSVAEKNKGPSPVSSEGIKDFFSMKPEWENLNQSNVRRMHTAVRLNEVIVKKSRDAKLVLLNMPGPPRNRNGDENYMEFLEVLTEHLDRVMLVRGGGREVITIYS
WT yeast gro inh = growth inhibition of WT strain, primary screen, mitochondrial fusion inhibitor project, WT and mutant strains, chemical genetic; 190,000 tested, 2.1% active; mitochondrial fusion phenotypic screen; inhibition, % at 10 µM; in the data active = inhibition above about 58%; tested in S. cerevisiae
KCC2 secondary = KCC2 modulators in sodium-free buffer, confirmation, cell-based, HEK293 KCC2, thallium flux, secondary assay; shares compounds with KCC2 mod; FluoZin2 fluorescence; active compounds read high; normalised thallium flux (F/F0 slope) at 10 µM; 3,700 tested, 15% active; AID 1713, 2009;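 active = thallium flux slope above the same plate's solvent-only control mean plus 3 SD; inconclusive = the two replicate wells disagree; inactive = no significant difference from solvent-only control wells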
KCC2 bumet counter = thallium flux persisting under bumetanide in KCC2 cells, confirmation, counter-screen for KCC2 modulator project, cell-based, HEK293 KCC2, FluoZin2, secondary assay 3; shares compounds with KCC2 mod; HEK293-KCC2 + bumetanide/ouabain; active compounds read high; normalized thallium flux at 10 µM; 3,700 tested, 49% active; AID 1714, 2009;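 active = thallium entry rate above the same plate's blocked-transporter control wells by more than 3 SD; inconclusive = the two repeat wells disagree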;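 also: raw slope of fluorescence over initial fluorescence between 10 and 20 s after thallium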
KCC2 secondary2 = KCC2 modulators without ouabain present, confirmation, cell-based, HEK293 KCC2, thallium flux, FluoZin2, secondary assay 2; shares compounds with KCC2 mod; thallium flux FluoZin2 fluorescence; actives lie on both sides; F/F0 rise rate, 10–20 s post-thallium; normalized thallium flux at 10 µM; 3,700 tested, 23% active;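 active = thallium flux slope more than 3 SD above or below the plate's solvent-only control mean, mostly below; inconclusive = the two repeat wells disagreed; inactive = no significant shift from solvent-only controls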
HEK counter1 = thallium flux modulation in parental HEK cells, confirmation, counter-screen for KCC2 modulator project, cell-based, counterscreen 1. thallium flux rate (normalised fluorescence) at 10 µM. 3,700 tested, 46% active. shares compounds with KCC2 mod. HEK293 parental cells, thallium flux FluoZin2, ouabain; baseline-ratio fluorescence slope, 10–20 s after thallium;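 active = thallium flux rate significantly above the same plate's solvent-only control wells, beyond their mean plus 3 SD; inconclusive = the two replicate wells gave conflicting results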
KCC2 ouabain = KCC2 inhibitors and activators, ouabain retest, confirmation, HEK-KCC2 cells. HEK293-KCC2, thallium flux FluoZin2 fluorescence; bidirectional: low = inhibitor, high = activator. raw Tl+ flux slope (below DMSO = inhibition, above = activation) at 10 µM. 3,700 tested, 48% active. shares compounds with KCC2 mod. AID 1717, 2009;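 active = thallium flux slope beyond 3 SD from same-plate DMSO control mean in most replicates, usually higher, sometimes lower; inconclusive = repeat tests gave conflicting results; inactive = no significant difference from controls in most replicates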;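 also: slope of initial-normalized fluorescence between seconds 10 and 20 after thallium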
HEK293 Tl flux2 = native HEK Tl+ uptake effects, second counter-screen – HEK cells, counterscreen 2, counter-screen for KCC2 modulator project, confirmation; shares compounds with KCC2 mod; HEK293 parental, thallium flux FluoZin-2 fluorescence slope; thallium flux slope at 10 µM; 3,700 tested, 33% active; AID 1718, 2009;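 active = thallium flux slope above the same plate's solvent-control mean plus 3 SD in both duplicate wells; inconclusive = duplicate wells that disagreed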;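 also: run without ouabain in cells lacking the KCC2 cotransporter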
Numbers stand for hits; 0 = inactive; ? = inconclusive; - = no result given.

SMILES	Yeast lifespan up	RAM inhibit	BB579 growth dn	KCC2 mod	WT yeast gro inh	KCC2 secondary	KCC2 bumet counter	KCC2 secondary2	HEK counter1	KCC2 ouabain	HEK293 Tl flux2
C/C(=N\NC(=S)Nc1ccccc1)C1Cc2ccccc2C(=O)O1 (stereo not drawn)	-	-	-	6.6	-	0	0.01	0	0.011	0	0.013
O=C(NNC(=S)Nc1cccc(C(F)(F)F)c1)c1ccc(Cl)cc1Cl	0	0	0	6.3	0	0	0.027	0	0.021	?	0.022
CC(C)OC(=O)C1CC(C)(O)C(=O)C(C(=O)OC(C)C)C1c1ccc([N+](=O)[O-])cc1 (stereo not drawn)	-	0	-	0	0	-	-	-	-	-	-
CN1CCN(C(=S)Nc2cc(S(=O)(=O)N3CCOCC3)ccc2Cl)CC1	-	0	-	0	0	-	-	-	-	-	-
CCn1c(-c2ccc(C(C)(C)C)cc2)n[nH]c1=S	0	0	0	6.8	0	?	0.03	0	?	0.032	?
CCC(c1nnc(SCC(=O)NCCc2ccc(Cl)cc2Cl)o1)N(C)C (stereo not drawn)	0	0	0	0	0	-	-	-	-	-	-
O=C(COc1ccc2ccccc2c1Br)Nn1cnnc1	0	0	0	-4.7	0	0	?	0.025	0	?	0
Cc1cc(Br)ccc1OCCn1ccnc1	0	0	0	0	0	-	-	-	-	-	-
Cc1ccc(C)c(C(=O)NC(C)CCc2ccccc2)c1 (stereo not drawn)	-	0	-	-3.49	0	0	0	0.0253	0	?	0
Cc1ccc(NC(=O)COC(=O)Cc2ccsc2)cc1S(=O)(=O)N(C)C	-	-	-	0	-	-	-	-	-	-	-
O=C(CSc1nnc(Cc2ccccc2)o1)c1cc(F)ccc1F	-	0	-	-7.13	0	0.00392	0	0.0199	?	0.0122	0
COc1ccccc1C(=O)NNC1=C(C(=O)C(F)(F)F)CCC1	0	0	0	4.9	0	0	0.044	0.043	0.038	0.041	0.036
COC(=O)C1=C(C)N(CCCC(=O)O)C(=O)NC1c1cc2c(cc1[N+](=O)[O-])OCO2 (stereo not drawn)	0	0	0	3.7	0	0	?	0	0	0	0
CC(=C\C(=O)O)/C(=C\c1cccc2ccccc12)C(=O)O	-	-	-	0	-	-	-	-	-	-	-
CC(C)N1CCN(Cc2ccc(-c3ccccc3Cl)o2)CC1CCO (stereo not drawn)	-	0	-	0	0	-	-	-	-	-	-
O=C(NCCCN1CCOCC1)c1ccc(Sc2cccc(Cl)c2)c([N+](=O)[O-])c1	0	0	0	0	0	-	-	-	-	-	-
CCCc1nc2c(o1)CC(CC(C)SCC)CC2=O (stereo not drawn)	0	0	0	4.9	0	0	0	?	0	0	0
CCC(c1nnc(SCc2nc3ccccc3s2)n1Cc1ccccc1)N(C)C (stereo not drawn)	0	0	0	-	0	0	0	?	0	0	0
CCN(CC)c1ncnc2c1ncn2Cc1c(Cl)cccc1Cl	-	0	0	0	0	-	-	-	-	-	-
C/C(=N\NC(=S)Nc1cc(S(=O)(=O)N2CCOCC2)ccc1Cl)c1ccccc1F	0	0	0	6.9	0	?	0.025	0	0.015	0.044	0
COC(=O)c1sccc1NC(=S)N1CCC(C)CC1	0	0	0	-	0	0	0	0	0	0	0
CC1CCc2c(sc3ncn(N)c(=N)c23)C1 (stereo not drawn)	-	-	-	0	-	-	-	-	-	-	-
O=C(Nc1nnc(-c2cccnc2)o1)c1cccc(Cl)c1	-	0	-	14	0	?	0.027	0	?	0.034	0
COc1ccc(CCN(Cc2cccs2)S(=O)(=O)c2ccc(S(=O)(=O)N(C)C3CCCCC3)cc2)cc1OC	0	0	0	0	0	-	-	-	-	-	-
CCOC(=O)C1(CCOc2ccccc2)CCN(Cc2cc(OC)c3c(c2)OCO3)CC1	-	0	-	0	0	-	-	-	-	-	-
SMILES	Yeast lifespan up	RAM inhibit	BB579 growth dn	KCC2 mod	WT yeast gro inh	KCC2 secondary	KCC2 bumet counter	KCC2 secondary2	HEK counter1	KCC2 ouabain	HEK293 Tl flux2
CCCCn1c(SCC(=O)Nc2ccc3c(c2)CCC3)nc2ccccc2c1=O	0	0	0	9	0	0	0.014	0	0.017	?	0.02
Cc1cc(C#N)c(C)n1-c1cc(S(=O)(=O)N2CCOCC2)ccc1N1CCCC1	0	0	0	0	0	-	-	-	-	-	-
Cc1ccc(CNc2nc(C)nc3sc4c(c23)CCC4)cc1	0	0	0	0	0	-	-	-	-	-	-
CCc1nnc(NC(=O)CSc2nc3cc(OC)c(OC)cc3cc2C)s1	-	0	-	0	0	-	-	-	-	-	-
COC(=O)c1ccc(CN2CCN(CC=C(C)C)C(CCO)C2)cc1 (stereo not drawn)	-	0	-	0	0	-	-	-	-	-	-
CCC(=O)NC(=S)Nc1ccc(Cl)cn1	0	0	0	0	0	-	-	-	-	-	-
CCc1cc(C(=O)N2CCCC(CNC(=O)c3ccc(-c4ccccc4)cc3)C2)no1 (stereo not drawn)	-	0	-	-	0	0	0	0.0275	0	0.0138	0
O=C1C2C3C=CC(C4CC34)C2C(=O)N1c1ccc2c(c1)OCO2 (stereo not drawn)	-	0	-	0	0	-	-	-	-	-	-
Cc1occc1-c1nnc(SCC(=O)c2ccc(F)cc2)n1Cc1ccco1	0	0	0	-3	0	0	?	0.023	0.0055	0.011	0
COC(=O)c1ccccc1NC(=O)CSCC(=O)Nc1ccc(F)cc1	0	0	0	-	0	-	-	-	-	-	-
O=C1OC(c2ccco2)=N/C1=C\c1ccc(-c2cccc(C(F)(F)F)c2)o1	0	0	0	0	0	-	-	-	-	-	-
C=CCn1c(-c2ccco2)n[nH]c1=S	0	0	0	-	0	0	0	0	0	0	0
C[C@@H](C(=O)N[C@@H](Cc1c[nH]c2ccccc12)C(=O)O)n1nnc2ccccc2c1=O	-	-	-	0	-	-	-	-	-	-	-

Source: PubChem (several laboratories)
